ChEMBL document CHEMBL1135528, “Monocyclic human tachykinin NK-2 receptor antagonists as evolution of a potent bicyclic antagonist: QSAR and site-directed mutagenesis studies” (J Med Chem, 2002)
Substitutions are numbered along the chain they refer to. Activity calls are given as the source filed them. The rule behind the calls is not given here. Where a SMILES comes first, the peptide text is derived from it. Bridges are numbered along the chain shown (N, C = ends). [ ]: non-standard residue; d: D form. The star is where a group is joined. NH(β-GlcNAc) = CC(=O)N[C@@H]1[C@@H](O)[C@H](O)[C@@H](CO)O[C@H]1N*; Dap = NC[C@H](N)C(=O)O

How the values were obtained:
[1] = test system: Substance-K receptor (Homo sapiens), P21452 [Y269F]; assay: Binding affinity against Y269F human neurokinin-2 receptor (hNK-2R) using [3H]nepadutant as a radioligand
Chain of Substance-K receptor (Homo sapiens), P21452 [Y269F] (P21452 whole entry Y269F): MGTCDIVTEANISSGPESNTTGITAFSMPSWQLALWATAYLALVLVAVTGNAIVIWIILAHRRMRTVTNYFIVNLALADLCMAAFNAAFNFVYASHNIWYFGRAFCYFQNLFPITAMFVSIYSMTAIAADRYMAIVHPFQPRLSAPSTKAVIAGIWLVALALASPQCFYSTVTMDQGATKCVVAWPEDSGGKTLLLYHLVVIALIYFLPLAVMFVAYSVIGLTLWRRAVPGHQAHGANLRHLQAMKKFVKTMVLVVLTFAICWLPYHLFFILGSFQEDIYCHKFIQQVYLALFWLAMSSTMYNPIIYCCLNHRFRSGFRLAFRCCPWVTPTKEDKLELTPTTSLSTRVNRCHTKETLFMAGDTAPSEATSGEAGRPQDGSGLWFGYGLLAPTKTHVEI
How it was run: (§1)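 Membranes from cells stably transfected with wild-type or mutant hNK-2R, incubated with [3H]nepadutant for 60 min at 20 °C in 50 mM Tris-HCl pH 7.4 containing peptidase inhibitors, 150 mM NaCl, 5 mM MnCl2 and 1 g/L BSA. Competitors ranged 0.3 pM–10 μM. Nonspecific binding was defined with 1 mM unlabeled ligand. Bound label was collected by filtration and counted. Means from ≥3 duplicate experiments.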

[2] = test system: Substance-K receptor (Homo sapiens), P21452 [Q166A]; assay: Binding affinity against Q166A human neurokinin-2 receptor (hNK-2R) using [3H]nepadutant as a radioligand; how it was run: as §1
Chain of Substance-K receptor (Homo sapiens), P21452 [Q166A] (P21452 whole entry Q166A): as the sequence (P21452 whole entry Y269F) above, with Q166A, F269Y counted along it

[3] = test system: Substance-K receptor (Homo sapiens), P21452 [F168A]; assay: Binding affinity against F168A human neurokinin-2 receptor (hNK-2R) using [3H]-nepadutant as a radioligand; how it was run: as §1
Chain of Substance-K receptor (Homo sapiens), P21452 [F168A] (P21452 whole entry F168A): as the sequence (P21452 whole entry Y269F) above, with F168A, F269Y counted along it

[4] = test system: T1, Substance-K receptor (Homo sapiens), P21452 [S170A]; assay: Binding affinity against S170A human neurokinin-2 receptor (hNK-2R) using [3H]nepadutant as a radioligand; how it was run: as §1
T1 sequence (whole entry): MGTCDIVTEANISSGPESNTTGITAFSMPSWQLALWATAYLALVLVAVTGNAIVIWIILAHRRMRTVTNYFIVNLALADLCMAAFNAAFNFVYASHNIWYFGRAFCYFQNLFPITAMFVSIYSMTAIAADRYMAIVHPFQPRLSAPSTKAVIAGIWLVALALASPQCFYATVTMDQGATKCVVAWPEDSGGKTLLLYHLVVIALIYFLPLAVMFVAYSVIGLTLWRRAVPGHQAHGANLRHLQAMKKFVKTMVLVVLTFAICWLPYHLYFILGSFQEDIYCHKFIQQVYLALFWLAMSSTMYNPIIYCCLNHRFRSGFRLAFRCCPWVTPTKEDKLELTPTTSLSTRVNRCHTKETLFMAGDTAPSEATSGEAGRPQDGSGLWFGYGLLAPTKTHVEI

[5] = test system: T2, Substance-K receptor (Homo sapiens), P21452 [Y266F]; assay: Binding affinity against Y266F human neurokinin-2 receptor (hNK-2R) using [3H]nepadutant as a radioligand; UB is Undetectable Binding; how it was run: as §1
T2 sequence (whole entry): T1 sequence (whole entry) with A170S, Y266F

[6] = test system: Substance-K receptor (Homo sapiens), P21452 [Y289F]; assay: Binding affinity against Y289F human neurokinin-2 receptor (hNK-2R) using [3H]nepadutant as a radioligand; how it was run: as §1
Chain of Substance-K receptor (Homo sapiens), P21452 [Y289F] (P21452 whole entry Y289F): as the sequence (P21452 whole entry Y269F) above, with F269Y, Y289F counted along it

[7] = test system: Substance-K receptor (Homo sapiens), P21452 [S164A]; assay: Binding affinity against S164A human neurokinin-2 receptor (hNK-2R) using [3H]nepadutant as a radioligand; how it was run: as §1
Chain of Substance-K receptor (Homo sapiens), P21452 [S164A] (P21452 whole entry S164A): as the sequence (P21452 whole entry Y269F) above, with S164A, F269Y counted along it

[8] = test system: T3, Substance-K receptor (Homo sapiens), P21452 [C167A]; assay: Binding affinity against C167A human neurokinin-2 receptor (hNK-2R) using [3H]SR-48,968 as a radioligand
T3 sequence (whole entry): T1 sequence (whole entry) with C167A, A170S
How it was run: (§2)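 Radioligand [3H]SR48968 was incubated for 30 min at 20 °C with membranes from stably transfected wild-type or mutant hNK-2R cells, in Tris-HCl 50 mM pH 7.4 buffer with protease inhibitors, NaCl, MnCl2 and BSA. Test ligands ranged 0.3 pM–10 μM, with nonspecific binding in 1 mM unlabeled ligand. Filtration through PEI-soaked filters was followed by scintillation counting. pKi was derived by curve fitting, duplicate determinations.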

[9] = test system: T1, Substance-K receptor (Homo sapiens), P21452 [S170A]
[10] = biological target: T4, Substance-K receptor (Homo sapiens) (UniProt P21452); assay: Binding affinity against wild-type human Wild-type tachykinin receptor 2 (hNK-2R) using [3H]-SR-48,968 as a radioligand; how it was run: as §2
T4 sequence (whole entry): T1 sequence (whole entry) with A170S

[11] = test system: Substance-K receptor (Homo sapiens), P21452 [Y107A]; assay: Binding affinity against Y107A human neurokinin-2 receptor (hNK-2R) using [3H]nepadutant as a radioligand; how it was run: as §1
Chain of Substance-K receptor (Homo sapiens), P21452 [Y107A] (P21452 whole entry Y107A): as the sequence (P21452 whole entry Y269F) above, with Y107A, F269Y counted along it

[12] = test system: Substance-K receptor (Homo sapiens), P21452 [N110A]; assay: Binding affinity against N110A human neurokinin-2 receptor (hNK-2R) using [3H]nepadutant as a radioligand; UB is Undetectable Binding; how it was run: as §1
Chain of Substance-K receptor (Homo sapiens), P21452 [N110A] (P21452 whole entry N110A): as the sequence (P21452 whole entry Y269F) above, with N110A, F269Y counted along it

[13] = biological target: T4, Substance-K receptor (Homo sapiens); assay: Binding affinity against wild type human Wild-type tachykinin receptor 2 (hNK-2R) using [3H]nepadutant as a radioligand; how it was run: as §1
[14] = test system: Substance-K receptor (Homo sapiens), P21452 [Y169A]; assay: Binding affinity against Y169A human neurokinin-2 receptor (hNK-2R) using [3H]nepadutant as a radioligand; how it was run: as §1
Chain of Substance-K receptor (Homo sapiens), P21452 [Y169A] (P21452 whole entry Y169A): as the sequence (P21452 whole entry Y269F) above, with Y169A, F269Y counted along it

KD/Ki [1]: 1.7 nM
KD/Ki [2]: 3.5 nM
KD/Ki [3]: 4.1 nM
KD/Ki [4]: 1.5 nM
UB [5]: inactive
KD/Ki [6]: 2.9 nM
KD/Ki [7]: 2.6 nM
KD/Ki [8]: > 10000 nM
KD/Ki [9]: 1.9 nM
KD/Ki [10]: 9.1 nM
KD/Ki [11]: 0.75 nM
UB [12]: inactive
KD/Ki [13]: 4 nM
KD/Ki [14]: 4.1 nM
SMILES: CC(=O)N[C@@H]1[C@@H](O)[C@H](O)[C@@H](CO)O[C@H]1NC(=O)C[C@@H]1NC(=O)[C@H](CC(C)C)NC(=O)[C@@H]2CNC(=O)C[C@H](NC1=O)C(=O)N[C@@H](Cc1c[nH]c3ccccc13)C(=O)N[C@@H](Cc1ccccc1)C(=O)N2 (cyclo(D(NH(β-GlcNAc))DWF[Dap]L); lactam 2-5)
